The values below come from publication PMC2748811 (The Biochemical journal, 2009).

Data set [1] has as its target T1, PRMDR (multi-drug-resistant HIV-1 PR) (Human immunodeficiency virus type 1 group M subtype B, UniProt P04585, A559V/I542V/I581L/K533R/L498I/L551P/L578M/V570T). The data set can be described thus: Co-elution of inhibitors with PRMDR on size-exclusion chromatography. The class given is binding. As to conditions: for co-elution with PRMDR: MS detection. Put shortly:
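PR_MDR was diluted to 0.25–2 μM subunit concentration in 150 mM ammonium acetate (pH 5.4) with 0.1 mg·ml⁻¹ BSA (final). The active-site inhibitor came from a 1 mM stock in 100% DMSO. Samples were incubated at 37 °C, and 8 μl was injected onto a BioSep SEC3000 column run isocratically at 0.35 ml·min⁻¹ in the same buffer. Detection was by fluorescence and by MS in SIM mode on chosen molecular ions.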

Data set [2] addresses T1, PRMDR (multi-drug-resistant HIV-1 PR). The class given is biochemical. The following applies: for relative potency at inducing monomer formation: dose–response data, results not shown.
Data set [3] relates to PRWT (wild-type HIV-1 PR). In words: Co-elution of active-site inhibitors with PRWT on size-exclusion chromatography. The class given is binding. As to conditions: results not shown.
The test system of data set [4] is monomeric and dimeric forms of PR. As to conditions: 13C-labelled tryptophan residues of PR; ref [21]; cited from earlier work.
In a further data set the test system is PRWT. As to conditions: 5 min pre-incubation with ≤25 nM PRWT; ref [16]; cited from earlier work.
Data set [5] concerns PR dimerization within infected cells. The following applies: fluorescence resonance energy transfer assay; ref [32]; cited from earlier work.
Data set [6] concerns the target T1, PRMDR (multi-drug-resistant HIV-1 PR). In words: PR activity with fluorescent PR substrate after peptide treatment. Format: biochemical. As to conditions: 16 h at 37 °C, PRMDR 1 μM; for PR activity: untreated 2.6.
Data set [7] has the same target. Format: biochemical. The following applies: 25 μM P27; PRMDR 1 μM; 16 h at 37 °C; excitation 280 nm. Put shortly:
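PR_MDR (1 μM final) was incubated 16 h at 37 °C with 25 μM peptide dimerization inhibitor in 150 mM ammonium acetate containing 100 μg·ml⁻¹ BSA. An 8 μl sample was run by SEC in running buffer at pH 5.4, 0.35 ml·min⁻¹ isocratic. Fluorescence was read at 280 nm excitation and 350 nm emission, with emission spectra from 325–375 nm taken at each peak apex against reference spectra at 10.2 and 12 min. MS used SIM at m/z 1086 (10⁺).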

Data set [8] has the same target. The following applies: ref [20]; cited from earlier work.
For the next data set, the system named is PRMDR dimer. Format: binding, HIV-1. As to conditions: 16 h at 37 °C; for Kd: 150 mM ammonium acetate pH 5.4.
The next data set deals with HIV-1 PR dimerization. In words: Size-exclusion chromatography elution of HIV-1 PRs. Format: biochemical. As to conditions: 1 μM (PRT26A 2 μM); 37 °C 60 min.
The test system of data set [9] is HIV-1 PR (autoproteolysis). The data set can be described thus: PR stability and autoproteolysis. The class given is biochemical. The following applies: for autoproteolysis (SDS/PAGE): 20 h at 40 μM, 20 °C; for autoproteolysis (RP-HPLC–MS): after incubation in 150 mM ammonium acetate pH 5.4, results not shown. An outline of the steps: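 Wild-type and multi-drug-resistant HIV-1 PR incubated 16–24 h in ammonium acetate buffer, with or without 1 mM TCEP. Activity read with a fluorescent PR substrate, mean ± S.D. Cleavage checked on Coomassie-stained 10 % Bis/Tris SDS/PAGE. Alternatively, 37 °C samples were quenched with solid guanidine hydrochloride (6 M final) for RP-HPLC, gradient to 95 % solvent B, monitored at 205/276 nm and by electrospray MS.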

The target in another data set is PRT26A. The following applies: read-out: dissociation constant (Kd); ref [30]; cited from earlier work.
The subject of the next data set is HIV-2 PR dimerization. The data set can be described thus: Size-exclusion chromatography elution of oxidized HIV-2 PR. As to conditions: after hydrogen peroxide treatment; results not shown. The class given is biochemical.
[10] abbreviates: 25 μM P27, PRMDR 1 μM, 16 h at 37 °C, MS.
The mark [11] stands for this setting: PRMDR 0.25–2 μM, approximate, MS.
The mark [12] stands for this setting: 20 h at 37 °C, 150 mM ammonium acetate pH 5.4, 2 μM PR, n = 3.

By IC50 is commonly meant the concentration needed to halve the response being measured.

Values joined by “and” are separate entries in the source; they are usually repeats but may differ in a detail not shown here. Equal values may be shown once. Read-outs that look alike come from different tables or passages of the source.

Turning to `Cc1ccccc1CNC(=O)[C@H]1N(C(=O)[C@@H](O)[C@H](Cc2ccccc2)NC(=O)c2cccc(O)c2C)CSC1(C)C` [JE-2147], the “correlation coefficient, JE-2147 area vs PRMDR area by MS” value in data set [1] (MS, PRMDR dose–response) is listed as 0.997. Also, the “elution time of inhibitor co-eluting with PRMDR” value in [1] (molecular ion of inhibitor by MS, PRMDR also 10.8 min) is recorded as 10.8 min. In addition, in data set [2] (1 μM JE-2147, PRMDR 0.25–2 μM, 16 h at 37 °C), the “effect on PRMDR elution” value is on record as “PRMDR eluted as the earlier form (dimer)”.
Take `CSC[C@H](NC(=O)COc1cccc2cnccc12)C(=O)N[C@@H](Cc1ccccc1)[C@H](O)C(=O)N1CSC[C@H]1C(=O)NC(C)(C)C` [KNI-272]: in data set [3], the “co-elution with PRWT” value was “co-elute with PRWT”. Moreover, the “co-elution with PRMDR” value in data set [1] is “did not elute with PRMDR”.
For the molecule `CC(C)c1nc(CN(C)C(=O)N[C@H](C(=O)N[C@@H](Cc2ccccc2)C[C@H](O)[C@H](Cc2ccccc2)NC(=O)OCc2cncs2)C(C)C)cs1` [ritonavir], the “co-elution with PRWT” value in data set [3] is “co-elute with PRWT”. The “co-elution with PRMDR” value in data set [1] was “did not elute with PRMDR”.
Consider `CC(C)(C)NC(=O)[C@@H]1C[C@@H]2CCCC[C@@H]2CN1C[C@@H](O)[C@H](Cc1ccccc1)NC(=O)[C@H](CC(N)=O)NC(=O)c1ccc2ccccc2n1` [saquinavir], for which the “co-elution with PRWT” value in data set [3] is “co-elute with PRWT”. In addition, in [1], the “co-elution with PRMDR” value was “did not elute with PRMDR”.
Ac-CTLNF [acetylated-CTLNF]: in data set [2], the “relative potency at inducing monomer formation” value (“relative potency” below) is reported as “P27 > CTLNF > Ac-CTLNF > Ac-TLNF”.
On to Ac-SEYL-OH, for which the “interaction with PR by NMR” value in [4] is “interaction of a peptide dimerization inhibitor (Ac-SEYL-OH) with both monomeric and dimeric forms of PR”.
“Ac-TLNF [acetylated-TLNF, reference compound]”: the “relative potency” value in data set [2] was “P27 > CTLNF > Ac-CTLNF > Ac-TLNF”.
With CTLNF [reference compound], the IC50 with PRWT is 150 µM. Further, the “relative potency” value in [2] is “P27 > CTLNF > Ac-CTLNF > Ac-TLNF”.
With PQITLRKKRRQRRRPPQVSFNFCTLNF [P27], in data set [5], the “block of PR dimerization within infected cells” value is on record as “block PR dimerization within infected cells”. This molecule had a PR activity in data set [6] (25 μM P27) of 1.85 RFU min^−1 · μg^−1. In addition, in data set [6] (50 μM P27), the “decrease in PRMDR enzyme activity” value turned out to be 99% and the PR activity came to 0.0 RFU min^−1 · μg^−1. In data set [7], the “emission maximum λmax, dimer” value is on record as 346 nm and the “emission maximum λmax, monomer” value came to 352 nm. Also, in [2] (setting [10]), the “PRMDR elution time, dimer peak” value is reported as 10.8 min and the “PRMDR elution time, monomer peak” value amounted to 11.3 min. The monomer induced in data set [2] (25 μM P27, PRMDR at 0.5 μM) amounted to 80%. Further, the monomer induced result in [2] (25 μM P27, PRMDR at 1 μM) is “approx. 40%”. In [2] (50 μM P27), the “time to clear evidence of monomer formation” value is ≤ 4 h. In data set [2] (50 μM P27, PR 1 μM), the “time to maximum effect / plateau of monomer formation” value lay in the range of 10 to 12 h. Moreover, in data set [2] (50 μM P27, steadily decreased thereafter), the “time of peak absolute amount of detectable monomer” value lay in the range of 6 to 8 h. Besides, the “PRMDR peak elution time” value in data set [2] (50 μM peptide, PRMDR 1 μM, 16 h at 37 °C, MS m/z 1086) turned out to be 11.3 min. For the same molecule, the “total PRMDR not recovered after treatment as compared to untreated” value in data set [2] (P27, PRMDR 1 μM, 16 h) was “approx. 20%”. In addition, in [2], the “relative potency” value was “P27 > CTLNF > Ac-CTLNF > Ac-TLNF”. Also, the “inhibition of PRMDR activity” value in data set [8] is reported as “inhibit PRMDR activity”.
With “PRMDR: multi-drug-resistant HIV-1 PR with L10I, K45R, I54V, L63P, A71V, V82T, L90M and I93L”, in the data set on PRMDR dimer (setting [11]), the “elution time, earlier-eluting (dimer) PRMDR peak” value is ~10.8 min and the “elution time, later-eluting (monomer) PRMDR peak” value is reported as ~11.3 min. The Kd at PRMDR dimer (read-out: apparent Kd for dimer dissociation, as dimeric concentration, dimeric concentration) is ~250 nM. The Kd on PRMDR dimer (read-out: apparent Kd for dimer dissociation, monomeric concentration) was ~500 nM. Besides, in the data set with HIV-1 PR dimerization, the “elution time by MS” value is given as 10.8 min. Besides, in [9] (150 mM ammonium acetate pH 5.4), the “autoproteolysis (SDS/PAGE)” value is on record as “remained intact”. Besides, the “PR activity after incubation” value in data set [9] (setting [12]) is reported as “remained unaffected”. The “autoproteolysis (RP-HPLC–MS)” value in [9] is on record as “remained intact”.
Regarding “PRT26A: autoproteolysis-resistant and monomeric HIV-1 PR”, in the data set on HIV-1 PR dimerization, the “elution time by MS” value was 11.2 min and 11.0 min. The Kd at PRT26A was > 1 mM.
PRWT: wild-type HIV-1 PR: in [9] (150 mM ammonium acetate pH 5.4), the “autoproteolysis (SDS/PAGE)” value was “extensive autoproteolysis”. Besides, in [9] (setting [12]), the PR activity lost entry is reported as “more than 95%”. Besides, the “autoproteolysis (RP-HPLC–MS)” value in data set [9] is given as “substantial autoproteolysis”. In data set [9] (within 4 h of incubation), the autoproteolysis result is recorded as “approx. 40%”.

B1: PRHIV-2-OX: oxidized HIV-2 PR (protein, UniProt P04584 514-612, looked up)
Protease: PQFSLWKRPVVTAYIEGQPVEVLLDTGADDSIVAGIELGNNYSPKIVGGIGGFINTKEYKNVEIEVLNKKVRATIMTGDTPINIFGRNILTALGMSLNL
modifications: Protease oxidized
Regarding B1, the “elution of oxidized HIV-2 PR” value in the data set on HIV-2 PR dimerization is given as “consistent with a monomeric form of the PR”.
